# Compound activity: PubChem BioAssay, several laboratories
# UBC13 inh = UBC13 polyubiquitin chain formation inhibitors, primary screen, biochemical, TR-FRET, uHTS; AID 485273, 2010; inhibition, % at 20 µM; Ubiquitin-conjugating enzyme E2 N (Homo sapiens), P61088; 330,000 compounds, 0.47% hits; in the data active means inhibition above about 45%, passing the limit was not always enough
# MEKK2 WT-MEK5 = modulators of MEK5 binding to wildtype MEKK2, primary screen, biochemical, multiplex bead flow cytometry, Alexa488-MEK5; Mitogen-activated protein kinase kinase kinase 2 (Homo sapiens), Q9Y2U5; Alexa488-MEK5 binding to MEKK2 WT; actives lie on both sides; 290,000 compounds, 1.1% hits; binding response (% of control), % at 10 µM; AID 1531, 2009; in the data active means binding response below about 67% or above about 130%
# UCH37 inh = inhibitors of human UCH37 deubiquitinase, primary screen, biochemical, Ub-AMC cleavage, fluorescence; 330,000 compounds, 0.33% hits; inhibition, % (concentration not given with the values); purified proteasome/UCH37; Ubiquitin carboxyl-terminal hydrolase isozyme L5 (Homo sapiens), Q9Y5K5;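 active means mean inhibition over replicate wells above about 20%, limit read from the data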;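 further: 0% = compound-free wells with enzyme and 100% = wells lacking proteasome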
#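 Signal – fluorescence, ex 355 nm, em 460 nm · System – Proteasome-bound UCH37 · Input – 0.15 nM proteasome as dispensed · Timing – 30 min preincubation with enzyme, 25 min cleavage at room temperature · Read-out basis – percent inhibition of cleavage signal versus uninhibited and no-proteasome wells · Medium – Tris-HCl pH 7.4 with ATP-MgCl2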
# Apaf-1 inh = inhibitors of human Apaf-1 apoptosome, primary screen, biochemical, DEVD-Rh110 fluorescence, uHTS | reconstituted apoptosome caspase-3 activity | inhibition, % at 20 µM | 330,000 compounds, 0.71% hits; active means inhibition of at least 40% at 20 µM;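 further: plate controls were DMSO wells for no effect and DEVD-CHO caspase inhibitor wells for full effect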
#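 Material: reconstituted apoptosome with Apaf-1, cytochrome c, caspase-9, procaspase-3, dATP. Technique: Rh110 fluorescence intensity. Buffer or medium: pH 7.5 Hepes buffer with CHAPS, BSA, DTT. Times: 30 min plus 50 min, RT.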
# MEKK3 PB1 HTS = modulators of MEKK3-MEK5 PB1 binding, primary screen, biochemical, wildtype MEKK3, multiplex bead flow cytometry, Alexa488-MEK5. Mitogen-activated protein kinase kinase kinase 3 (Homo sapiens), Q99759. bead-based flow cytometry, Alexa488-MEK5 binding to MEKK3; actives lie on both sides; 0 = blocked by unlabeled MEK5, 100 = vehicle. binding response (% of control), % at 10 µM. 290,000 compounds, 1.4% hits. AID 1529, 2009;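 active means binding response more than 3 SD above or below the average of its plate-row segment, actives on both sides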;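 further: Alexa488 bead fluorescence after subtracting the streptavidin-only scavenger bead signal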
# MEKK2mut PB1 HTS = MEK5 binding signal on mutant MEKK2 PB1, primary screen, biochemical, multiplex bead flow cytometry, Alexa488-MEK5. AID 1530, 2009. Alexa488-MEK5 binding to MEKK2 mutant. 290,000 compounds, 0.35% hits. percent response, % at 10 µM; in the data active means percent response above about 24%, passing the limit was not always enough
# MEKK2wt confirm = modulators of MEK5 binding to wildtype MEKK2, confirmation, biochemical, single concentration, multiplex bead flow cytometry. shares compounds with MEKK3 PB1 HTS. Alexa488-MEK5 binding to MEKK2 WT; actives lie on both sides. binding response (% of control), % at 10 µM. 5,900 compounds, 2.4% hits. AID 1892, 2009; in the data active means binding response below about 16% or above about 210%; inactive means in between
# MEKK2mut-MEK5 = mutant MEKK2 PB1-MEK5 binding signal retest – biochemical, single concentration, multiplex bead flow cytometry, confirmation | shares compounds with MEKK3 PB1 HTS | Alexa488-MEK5 binding to MEKK2 mutant | percent response, % at 10 µM | 5,900 compounds, 2% hits | AID 1893, 2009; in the data active means percent response mostly above about 71%, no sharp cut-off; inactive means mostly below about 38%;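 further: higher means compound restores mutant binding toward wildtype level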
# MEKK3 confirm = MEKK3 wild-type PB1 binding to MEK5, inhibitors, confirmation, biochemical, bead multiplex flow cytometry, single concentration, wildtype | shares compounds with MEKK3 PB1 HTS | Alexa488-MEK5 binding to MEKK3; hits give low values | binding response (% of control), % at 10 µM | 5,900 compounds, 1.8% hits | AID 1894, 2009;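 active means binding response below 72% of control, or above a set upper limit, though filed actives all read lower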;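 further: 100% = DMSO only wells and 0% = binding blocked by excess unlabeled MEK5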
# The depositor's hits bear a star; . = no result shown; [ ] = dose if it differs, or a comment. Sampled rows, rich in hits. Any-hit rate of the full collection: about 3%.
SMILES,UBC13 inh,MEKK2 WT-MEK5,UCH37 inh,Apaf-1 inh,MEKK3 PB1 HTS,MEKK2mut PB1 HTS,MEKK2wt confirm,MEKK2mut-MEK5,MEKK3 confirm
Cc1ccc(C(=O)C[n+]2cc(Br)cc(Br)c2)cc1[N+](=O)[O-],-6,101,.,5,104,51*,111,2,98
O=C1NC(=O)/C(=C/c2cccc3ccccc23)S1,-8,94,8,11,102,3,.,.,.
Cc1c([N+](=O)[O-])c([N+](=O)[O-])nn1CC(=O)NCc1cccnc1,-1,83,2,-2,94,-11,.,.,.
Cc1c(C(=O)Nc2ccc(-c3nnc4n3CCCCC4)cc2)oc2ccc(Br)cc12,28,1.0*[inhibitor],-25,26,96,4,133,13,98
COc1ccc(CC(=O)n2nc(-c3ccc(Cl)cc3)nc2NCc2ccco2)cc1,-12,106,6,-2,106,6,.,.,.
O=C(NCc1nc2ccccc2[nH]1)C1=C[C@H](C2CC2)C[C@H](OCCCCO)O1,-4,94,-1,-1,79*[inhibitor],-3,96,0,103
CCc1ccc(S(=O)(=O)Nc2nccs2)cc1,0,104,1,6,99,3,.,.,.
FC(F)(F)c1cccc(NC(=S)NCC(c2cccnc2)N2CCOCC2)c1 (centres undefined),5,101,5,2,135*,0,102,-7,102
CC1CCCCN1C(=O)CNCc1ccc(F)cc1 (centres undefined),6,97,0,-3,94,14,.,.,.
COc1ccccc1Nc1nnc(SCc2cc(=O)n3cc(C)ccc3n2)s1,-10,111,7,1,142*,1,90,-10,92
CC1CCCCN1C(=O)COC(=O)CNC(=O)c1sc2ccccc2c1Cl (centres undefined),-2,.,1,8,.,.,.,.,.
COc1ccc(C)cc1N(C(=O)COc1cccc(F)c1)c1nc2ccccc2s1,6,108,1,-2,143*,1,96,-7,87
O=C(NC(Cc1c[nH]c2ccccc12)C(=O)Nc1ccc(F)cc1)c1cccs1 (centres undefined),10,106,0,12,128*,3,97,-1,98
O=C(Nc1c(C(=O)C2CC2)oc2ccccc12)c1ccc(Cl)cc1,30,111,-114,9,145*,1,102,5,102
O=[N+]([O-])c1cccc(S(=O)(=O)N2CCCCC2c2cccnc2)c1 (centres undefined),6,101,0,-9,102,2,.,.,.
CC(C)(C)c1ccc(S(=O)(=O)n2c(CN3CCOCC3)nc3ccccc32)cc1,4,120,2,8,125*,6,101,0,102
COc1cc(NC(=O)Cn2c(=O)n(CC3CCCO3)c(=O)c3ccccc32)cc(OC)c1 (centres undefined),-12,113,3,2,138*,0,116,14,109
COc1ccccc1N(CC(O)Cn1ccnc1C)S(=O)(=O)c1ccccc1 (centres undefined),3,95,1,9,98,-7,.,.,.
